One compound from ChEMBL document CHEMBL4842338, “System-oriented optimization of multi-target 2,6-diaminopurine derivatives: Easily accessible broad-spectrum antivirals active against flaviviruses, influenza virus and SARS-CoV-2” (Eur J Med Chem, 2021) can be followed below.

Data set [1] in a line: Selectivity index, ratio of CC50 for human Huh-7 cells to IC50 for Zika virus H/PF/2013 infected in pre-seeded Huh-7 cells assessed as inhibition of viral replication incubated for 72 hrs by immunodetection based plaque reduction assay. Type of data set: toxicity, cell-based. As to conditions: read-out: Selectivity Index.
A short description of data set [2]: Inhibition of full length ZIKA virus NS5 RNA dependent RNA polymerase incubated for 10 mins by picogreen staining based fluorescent analysis (Rvb= 1+/-0.2 uM).
A short description of data set [3]: Cytotoxicity against human Huh-7 cells infected with SARS-COV-2 assessed as reduction in cell viability by celltiter-glo luminescent cell viability assay. Type of data set: cell-based. The following applies: Huh-7 cells infected with SARS-COV-2. An outline of the steps: (§1)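 Compound-exposed cells assessed by CellTiter-Glo luminescence versus DMSO control; CC50 from dose-response.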
A general note: In ATP-based viability assays light output follows the ATP content of the culture.

Data set [4] deals with Influenza A virus. Description: Antiviral activity against Influenza A Puerto Rico/8/34/H1N1 infected in human A549 cells assessed as inhibition of hemagglutinin expression at 20 uM treated post viral infection for 24 hrs followed by infection of fresh cell monolayer of A549 cells with supernatant for 24 hrs by In-cell western assay. Type of data set: functional. The following applies: A/Puerto Rico/8/1934(H1N1). An outline of the steps:
(§2)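 A549 cells infected with PR8 H1N1 and given 20 μM compound: 2 h before infection (PRE), 1 h during adsorption (DUR), or 24 h after adsorption (POST); supernatants used to infect fresh monolayers for 24 h; anti-HA in-cell western; RFU as % of untreated infected; 3 replicates from two experiments.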

Data set [5] is described as follows: Selectivity index, ratio of CC50 for MDCK cells to IC50 for Influenza A Puerto Rico/8/34/H1N1 infected in MDCK cells. Type of data set: toxicity, cell-based. As to conditions: dog, read-out: Selectivity Index. The method, boiled down:
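MDCK or A549 cells (2.5 × 10⁵/well) infected with A/Puerto Rico/8/34 H1N1 for 1 h at 37 °C, then washed. Compound (0.5–20 μM) added in 2% FBS medium for 24 h, with DMSO final ≤0.2%. Virus in supernatants read by hemagglutination. CC₅₀ by MTT (2 × 10⁴ cells/well, same concentrations, 24 h, absorbance 570 nm). SI = CC₅₀/IC₅₀.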

Data set [6] in a line: Selectivity index, ratio of CC50 for African green monkey Vero E6 cells infected with SARS-COV-2 to IC50 for SARS-COV 2 infected in monkey Vero E6 cells. Type of data set: toxicity, cell-based, Vero C1008. As to conditions: read-out: Selectivity Index.
Data set [7] deals with Huh-7. Put plainly: Effect on formation of DENV replication complex in human Huh-7 cells assessed as reduction in expression of NS3 at 50 uM measured after 8 to 24 hrs by DAPI staining based confocal microscopy analysis. Type of data set: functional, cell-based. As to conditions: time 8-24 hrs. An outline of the steps: (§3)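 Huh-7 cells (1 × 10⁴) on coverslips infected with DENV-2 (MOI 0.05), treated (100 or 50 μM as listed), fixed in 4% paraformaldehyde at 8, 12, 16, 24 h; anti-NS3/anti-NS5 with Alexa 488/568 secondaries, DAPI; confocal, 5 random fields at 40×; % positive cells; 2-way ANOVA with Dunnett.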

Data set [8] can be described thus: Inhibition of Dengue virus 2 […] RNA dependent RNA polymerase incubated for 10 mins by picogreen staining based fluorescent analysis (Rvb= 0.27+/-0.03 uM). Set-up: species or system dengue virus type 2.
The test system of data set [9] is MDCK. Description: Cytotoxicity against MDCK cells assessed as reduction in cell viability measured after 24 hrs by MTT assay. Type of data set: cell-based, Canis lupus familiaris. The following applies: dog, mdck, 24 h. A general note: Tetrazolium assays rely on reduction of a dye to a coloured formazan, in cell work by metabolically active cells.
Data set [10] has as its system Calu-3. Description: Cytotoxicity against human Calu-3 cells infected with SARS-COV-2 by celltiter-glo luminescent cell viability assay. As to conditions: calu-3. Type of data set: cell-based. An outline of the steps: as §1
The subject of data set [11] is Influenza A virus. Put plainly: Antiviral activity against Influenza A/California/04/2009H1N1 infected in human A549 cells assessed as reduction in viral protein expression at 20 uM treated for 24 hr post viral adsorption followed by staining with anti-Flu antibody observed at 24 hrs post infection by In-cell western assay. Type of data set: functional, organism-based.

Data set [12] deals with Caco-2. Put plainly: Cytotoxicity against human Caco2 cells infected with SARS-COV-2 assessed as reduction in cell viability by celltiter-glo luminescent cell viability assay. Type of data set: cell-based. The method, boiled down:
as §1

Data set [13] is described as follows: Cytotoxicity against human Huh-7 cells assessed as reduction in cell viability by Celltiter-Glo luminescent cell viability assay. Type of data set: cell-based. The following applies: Huh-7 cells. An outline of the steps: as §1
The test system of data set [14] is Zika virus. Put plainly: Antiviral activity against Zika virus H/PF/2013 infected in pre-seeded Huh-7 cells assessed as inhibition of viral replication incubated for 72 hrs by immunodetection based direct yield reduction assay. Type of data set: functional, organism-based. As to conditions: H/PF/2013, Huh-7, 72 h. An outline of the steps:
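Direct yield reduction in Huh7 cells (7000/well), infected with 50 TCID₅₀ of DENV or ZIKV, or 25 TCID₅₀ of WNV. Adsorption 1 h at 37 °C, then virus removed and serial compound dilutions added. Incubated 72 h (DENV, ZIKV) or 48 h (WNV). Viral antigen immunodetected on the monolayer. IC₅₀ by non-linear regression, mean of three experiments. SI = CC₅₀ (Huh7, CellTiter-Glo luminescence)/IC₅₀.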

The target in data set [15] is PIK3CA (Phosphatidylinositol 4,5-bisphosphate 3-kinase catalytic subunit alpha isoform) (Homo sapiens, UniProt P42336). Put plainly: Inhibition of human full length PIK3CA assessed as residual activity at 5 uM using PI:PS (1:3) as a substrate incubated for 10 mins by scintillation counting analysis relative to control. As to conditions: full length PIK3CA enzyme, probe PI:PS (1:3), read-out: Activity. The method, boiled down: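 Radiometric kinase reaction with 10–50 ng enzyme and compound fixed at 5 μM, 10 μL at 30 °C for 10 min. Reactions spotted on filter and counted by scintillation. Residual activity is the mean ± SD of two independent experiments.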
Chain of PIK3CA (Phosphatidylinositol 4,5-bisphosphate 3-kinase catalytic subunit alpha isoform) (P42336 whole entry, canonical isoform): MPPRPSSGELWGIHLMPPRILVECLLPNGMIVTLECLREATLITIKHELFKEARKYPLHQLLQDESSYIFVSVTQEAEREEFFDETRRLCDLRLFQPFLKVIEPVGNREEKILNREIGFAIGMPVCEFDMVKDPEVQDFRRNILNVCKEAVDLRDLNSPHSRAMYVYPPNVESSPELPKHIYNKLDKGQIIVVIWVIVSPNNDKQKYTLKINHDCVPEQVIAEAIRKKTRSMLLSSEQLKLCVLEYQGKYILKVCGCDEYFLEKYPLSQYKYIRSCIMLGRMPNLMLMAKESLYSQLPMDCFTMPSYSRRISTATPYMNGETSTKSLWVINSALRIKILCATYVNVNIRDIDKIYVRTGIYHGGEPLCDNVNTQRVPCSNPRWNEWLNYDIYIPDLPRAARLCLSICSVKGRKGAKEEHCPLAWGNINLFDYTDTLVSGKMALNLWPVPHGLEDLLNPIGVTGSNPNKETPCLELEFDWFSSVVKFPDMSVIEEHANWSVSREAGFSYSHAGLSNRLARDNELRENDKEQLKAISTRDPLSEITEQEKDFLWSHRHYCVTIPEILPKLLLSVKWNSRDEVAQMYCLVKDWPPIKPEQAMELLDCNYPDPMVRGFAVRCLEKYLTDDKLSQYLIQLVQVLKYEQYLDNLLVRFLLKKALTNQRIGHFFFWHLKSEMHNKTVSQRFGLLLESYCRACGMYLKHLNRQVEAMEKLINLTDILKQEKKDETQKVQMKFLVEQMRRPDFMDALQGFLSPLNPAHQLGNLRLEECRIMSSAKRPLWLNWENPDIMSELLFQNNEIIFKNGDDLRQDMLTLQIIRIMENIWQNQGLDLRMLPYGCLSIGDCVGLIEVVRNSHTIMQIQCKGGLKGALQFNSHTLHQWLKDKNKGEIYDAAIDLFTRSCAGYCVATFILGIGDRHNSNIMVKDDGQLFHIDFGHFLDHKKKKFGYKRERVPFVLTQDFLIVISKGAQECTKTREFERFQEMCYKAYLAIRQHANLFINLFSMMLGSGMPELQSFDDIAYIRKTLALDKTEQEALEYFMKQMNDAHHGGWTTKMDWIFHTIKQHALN

Data set [16] deals with Huh-7. Put plainly: Effect on formation of DENV replication complex in human Huh-7 cells assessed as reduction in expression of NS5 at 50 uM measured after 8 to 24 hrs by DAPI staining based confocal microscopy analysis. Type of data set: functional, cell-based. The following applies: time 8-24 hrs. An outline of the steps: as §3
Data set [17] concerns Influenza A virus. Put plainly: Antiviral activity against Influenza A Puerto Rico/8/34/H1N1 infected in human A549 cells assessed as inhibition of hemagglutinin expression at 20 uM pretreated for 2 hrs followed by infection of fresh cell monolayer of A549 cells with supernatant for 24 hrs by In-cell western assay. Type of data set: functional, organism-based. The following applies: A/Puerto Rico/8/1934(H1N1). An outline of the steps: as §2

Data set [18] has as its system Influenza A virus. Description: Antiviral activity against Influenza A Puerto Rico/8/34/H1N1 infected in human A549 cells assessed as reduction in viral protein expression at 20 uM treated for 24 hrs post viral adsorption followed by staining with anti-Flu antibody observed at 24 hrs post infection by In-cell western assay. Type of data set: functional, organism-based. The following applies: A/Puerto Rico/8/1934(H1N1).

The nature of data set [19]: Inhibition of DENV NS5-MTase domain using GpppA2'OMe-RNA74 as a substrate incubated for 30 mins by filter binding assay. As to conditions: read-out: IC50. Set-up: species or system dengue virus type 2. An outline of the steps: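 MTase (1 μM) incubated with increasing inhibitor in 40 mM Tris-HCl pH 7.5, 5 mM DTT, 10 μM AdoMet ([3H]-labelled), 0.5 μM GpppA2′OMe-RNA74 substrate, 30 °C for 30 min; stopped in ice-cold 100 μM AdoHcy; DEAE filter binding, scintillation counting.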

In data set [20] the test system is Influenza A virus. Put plainly: Antiviral activity against Influenza A Puerto Rico/8/34/H1N1 infected in human A549 cells assessed as inhibition of hemagglutinin expression at 20 uM treated for 1 hr during viral absorption followed by infection of fresh cell monolayer of A549 cells with supernatant for 24 hrs by In-cell western assay. Type of data set: functional. The following applies: A/Puerto Rico/8/1934(H1N1). The method, boiled down:
as §2

Data set [21] relates to Zika virus. Put plainly: Antiviral activity against Zika virus H/PF/2013 infected in pre-seeded Huh-7 cells assessed as inhibition of viral replication incubated for 72 hrs by immunodetection based secondary yield reduction assay. Type of data set: functional, organism-based. The following applies: H/PF/2013, Huh-7, 72 h.

Active and inactive are the calls of the source. The rule behind the calls is not given here.

For `FC(F)(F)c1cccc(Nc2nc(NCCOc3ccccc3)nc3[nH]cnc23)c1`, in data set [1], the selectivity ratio at 72 h is 400. The 50% inhibitory concentration (IC50) – broadly, the concentration at which inhibition is half-maximal – in data set [2] turned out to be 12.8 µM; in [8] it was 20.8 µM; in [14], 0.8 µM; in data set [19], 112 µM; in data set [21] it was 1.1 µM. For the same compound, the 50% cytotoxic concentration (CC50) (usually the concentration that lowers cell viability or growth by half) amounted to 200 µM in data set [3]; 77 µM in [9]; 120 µM in [10]; 81.3 µM in data set [12]; 200 µM in data set [13]. Also, the inhibition at 20 µM in data set [4] and in data set [20] was 50% in each case. Also, the selectivity ratio came out at 14.5 in data set [5] and 4 in [6]. The Activity entry in data set [7], in data set [11], in data set [16] and in [18] was “Active” throughout. For the same compound, the activity at 10 min, 5 µM in data set [15] came to 66%. Moreover, in data set [17], the inhibition (usually the drop in the measured response relative to a control, in per cent) is “inactive”.
